Test results published in ChEMBL document CHEMBL4316599, “Synthesis, in vitro and in vivo biological evaluation of substituted 3-(5-imidazo[2,1-b]thiazolylmethylene)-2-indolinones as new potent anticancer agents” (Eur J Med Chem, 2019).
The source made the active and inactive calls. The rule behind the calls is not given here.

Assays:
[1] = test system: Leukemia cell; assay: Cytotoxicity against human leukemia cells after 48 hrs by SRB assay; format: functional
Summary of the method: (§1)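 NCI-60 screen: single-dose pass at 10^-5 M, then a five-concentration assay from 10^-9 to 10^-4 M (highest 100 μM). Exposure was 48 h under standard NCI protocols. GI50, TGI and LC50 were derived per cell line and averaged by subpanel. Repeated tests are the mean of two experiments.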

[2] = Cytotoxicity against human COLON cells after 48 hrs by SRB assay; format: functional; summary of the method: as §1
[3] = test system: Ovarian carcinoma cell; assay: Cytotoxicity against human ovarian cancer cells after 48 hrs by SRB assay; format: functional; summary of the method: as §1
[4] = test system: Renal cancer cell line; assay: Cytotoxicity against human renal cancer cells after 48 hrs by SRB assay; format: functional; summary of the method: as §1
[5] = molecular target: Tubulin (Bos taurus, UniProt Q6B856+Q862L2+Q862F3); assay: Inhibition of bovine brain tubulin polymerization after 20 mins by spectrophotometric analysis
Summary of the method: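 Bovine brain tubulin (10 μM) in glutamate buffer preincubated with varying compound levels at 30 °C, then chilled to 0 °C. GTP added to 0.4 mM final, then warmed to 30 °C. Assembly followed by turbidity at 350 nm. IC50 is the concentration halving the extent of assembly after 20 min.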

[6] = molecular target: T1, Tubulin (Bos taurus) (UniProt Q6B856+Q862L2+Q862F3); assay: Inhibition of [3H]colchicine binding to bovine brain tubulin at 5 uM after 20 mins relative to control
Summary of the method: (§2)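 Reaction mixtures held 1 μM tubulin, 5 μM [³H]colchicine and test compound at 5 or 50 μM. Read-out was percent inhibition of colchicine binding.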

[7] = molecular target: T1, Tubulin (Bos taurus); assay: Inhibition of [3H]colchicine binding to bovine brain tubulin at 50 uM after 20 mins relative to control; summary of the method: as §2
[8] = test system: HeLa; assay: Cell cycle arrest in human HeLa cells assessed as accumulation of cells at G2/M phase after 24 hrs by propidium iodide staining-based flow cytometric analysis; format: functional
Summary of the method: (§3)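 Cells exposed to a range of concentrations for 24 h (HeLa at 5×10^5 cells), then fixed in ice-cold 70% ethanol. Lysis buffer with RNase A and 0.1% Triton X-100 was applied before PI staining. DNA content was read by flow cytometry and G1/S/G2/M fractions taken from DNA histograms. Mean ± SEM of two independent experiments.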

[9] = test system: HT-29; assay: Cell cycle arrest in human HT-29 cells assessed as accumulation of cells at G2/M phase after 24 hrs by propidium iodide staining-based flow cytometric analysis; format: functional; summary of the method: as §3
[10] = test system: HeLa; assay: Cell cycle arrest in human HeLa cells assessed as accumulation of cells at G2/M phase at 50 nM after 24 hrs by propidium iodide staining-based flow cytometric analysis relative to control; format: functional; summary of the method: as §3
[11] = test system: HT-29; assay: Cell cycle arrest in human HT-29 cells assessed as accumulation of cells at G2/M phase at 50 nM after 24 hrs by propidium iodide staining-based flow cytometric analysis relative to control; format: functional; summary of the method: as §3
[12] = test system: A549; assay: Cell cycle arrest in human A549 cells assessed as accumulation of cells at G2/M phase at 50 nM after 24 hrs by propidium iodide staining-based flow cytometric analysis relative to control; format: functional; summary of the method: as §3
[13] = test system: HeLa; assay: Cell cycle arrest in human HeLa cells assessed as reduction in accumulation of cells at G1 phase up to 1000 nM after 24 hrs by propidium iodide staining-based flow cytometric analysis; format: functional; summary of the method: as §3
[14] = test system: A549; assay: Cell cycle arrest in human A549 cells assessed as reduction in accumulation of cells at G1 phase up to 600 nM after 24 hrs by propidium iodide staining-based flow cytometric analysis; format: functional; summary of the method: as §3
[15] = test system: HeLa; assay: Cell cycle arrest in human HeLa cells assessed as reduction in accumulation of cells at S phase up to 1000 nM after 24 hrs by propidium iodide staining-based flow cytometric analysis; format: functional; summary of the method: as §3
[16] = test system: HT-29; assay: Cell cycle arrest in human HT-29 cells assessed as reduction in accumulation of cells at S phase up to 1000 nM after 24 hrs by propidium iodide staining-based flow cytometric analysis; format: functional; summary of the method: as §3
[17] = test system: A549; assay: Cell cycle arrest in human A549 cells assessed as reduction in accumulation of cells at S phase up to 600 nM after 24 hrs by propidium iodide staining-based flow cytometric analysis; format: functional; summary of the method: as §3
[18] = test system: K562; assay: Cell cycle arrest in human K562 cells assessed as mitotic index at 10 times IC50 by Giemsa staining-based assay (reference value: 3%); format: functional
[19] = test system: HeLa; assay: Cell cycle arrest in human HeLa cells assessed as increase in cyclin B1 expression at 50 nM after 24 hrs by Western blot analysis; format: functional, cell-based
Summary of the method: (§4)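 HeLa cells treated 24 h, washed in ice-cold PBS and lysed on ice 30 min. Lysates were spun at 15000 x g, 4 °C. 10 µg protein run on SDS-PAGE and blotted to PVDF. Blots were blocked in 5% BSA overnight at 4 °C and probed 2 h at room temperature. Detection by HRP-secondary and ECL, with bands normalized to β-actin as fold of untreated. Three independent experiments, one-way ANOVA/Dunnett.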

[20] = test system: HeLa; assay: Induction of apoptosis in human HeLa cells assessed as increase in cleaved PARP levels at 50 nM after 24 hrs by Western blot analysis; format: functional, cell-based; summary of the method: as §4
[21] = test system: HeLa; assay: Induction of apoptosis in human HeLa cells assessed as decrease in Bcl-2 levels at 50 to 250 nM after 24 hrs by Western blot analysis; format: functional, cell-based; summary of the method: as §4
[22] = test system: B16-BL6; assay: Growth inhibition of mouse B16-BL6 cells after 72 hrs by MTT assay; format: functional; details: B16-BL6, 72 h
Summary of the method: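 Murine BL6-B16 melanoma and EO771 breast tumor cells were exposed to compound for 72 h. GI50 is reported ± error.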

[23] = test system: B16-BL6; assay: Antitumor activity mouse B16-BL6 cells implanted in C57BL/6 mouse assessed tumor growth inhibition at 15 mg/kg, ip dosed every other day for 18 days relative to control; format: functional; details: 432 h, read-out: TGI
Summary of the method: (§5)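 Syngeneic allograft: C57BL/6 mice, six weeks old, given 2.5×10^5 BL6-B16 or E0771 cells subcutaneously in the dorsolateral flank in PBS. Dosing began at about 100 mm³. Test compound or reference was given intraperitoneally every other day in 50 μL DMSO, with DMSO vehicle controls. Tumor volume was compared with the vehicle group, 5 animals per group, mean ± SEM, by 2-way ANOVA with Bonferroni correction.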

[24] = test system: E0771; assay: Antitumor activity mouse E0771 cells implanted in C57BL/6 mouse assessed tumor growth inhibition at 15 mg/kg, ip dosed every other day for 20 days relative to control; format: functional; details: 480 h, read-out: TGI; summary of the method: as §5
[25] = Toxicity in C57BL/6 mouse implanted with mouse B16-BL6 cells assessed as effect on body weight at 7.5 to 15 mg/kg, ip dosed every day for 18 days; format: organism-based; details: in vivo, 432 h, in the assay text read “every other day” for “every day”
Summary of the method: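 C57BL/6 mice, six weeks old, received 2.5×10^5 BL6-B16 or E0771 cells s.c. in the dorsolateral flank in PBS. Dosing began once tumours reached about 100 mm³: 7.5 or 15 mg/kg i.p. every other day in 50 μL DMSO. Vehicle and CA-4P 30 mg/kg served as controls. Body weight was monitored, with 5 animals per group.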

SMILES: O=C1Nc2c(ccc3ccccc23)C1=Cc1c(-c2ccncc2)nc2sccn12
- GI50 [1]: 0.03 µM
- TGI [1]: 79.5 µM
- GI50 [2]: 0.03 µM
- TGI [2]: 39.9 µM
- CC50 ([2]; read-out: LC50 (the source's name)): 77 µM
- GI50 [3]: 0.05 µM
- LC50 (50% lethal concentration) [3]: 80 µM
- TGI [3]: 73.8 µM
- GI50 [4]: 11.8 µM
- TGI [4]: 70.1 µM
- IC50 [5]: 14 µM
- inhibition [6]: 25%
- inhibition [7]: 51%
- Activity [8]: Dose-dependent effect
- Activity [9]: Dose-dependent effect
- Activity [10]: >80%
- Activity [11]: >80%
- Activity [12]: >80%
- Activity [13]: Active
- Activity [14]: Active
- Activity [15]: Active
- Activity [16]: Active
- Activity [17]: Active
- Activity [18]: 58%
- Activity [19]: Active
- Activity [20]: Active
- Activity [21]: Active
- GI50 [22]: 0.305 µM
- inhibition in vivo at 15 mg/kg [23]: 29.4%
- inhibition in vivo at 15 mg/kg [24]: 56.8%
- Activity [25]: Non-Toxic
